From PubChem BioAssay
Shown are actives, neighbours in structure and some others; about 3.2% of the full set was active somewhere.
OX1R antag-1 – blocks the human orexin 1 receptor; O43613; inhibition, % at 5 µM; CHO/OX1R cells, Fluo-8 calcium fluorescence, orexin A; hit rate 0.43% among 330,000; AID 434989;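 active means inhibition above its plate's threshold, mean inhibition of all tested compounds on the plate plus 3 SD, cut at about 37% in these data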;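 further: 0% = orexin A challenge wells and 100% = SB-334867-A antagonist wells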
TRPML3 ag – agonists of human TRPML3 channel | Q8TDD5 | HEK293 TRPML3-YFP, Fluo-8 calcium fluorescence; 100% = the carbachol control signal | activation, % at 3 µM | hit rate 0.29% among 220,000 | AID 1448;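 active means activation above its plate's cutoff, the mean activation of the plate's test wells plus 3 SD, cut at about 12% in these data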;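 further: 0% = DMSO only wells and 100% = carbachol wells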
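Material: TRPML3-YFP stable HEK293 cells | Dosing: One concentration, 3 µM nominal, 0.3% DMSO | Timing: 125 s total fluorescence read per well | Technique: Fluo-8 calcium dye fluorescence, ex 470-495, em 515-575 nm | Measure: Percent activation from peak-to-basal fluorescence ratio, scaled between DMSO and carbachol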
OX1R antag-2 – blocks the human orexin 1 receptor; OX1R-expressing cells, FRET antagonist read-out; inhibition, % at 6.6 µM; hit rate 1.8% among 330,000; AID 485270; in the data active means inhibition mostly above about 38%, no sharp cut-off; inactive means mostly below about 40%;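 further: 0% = agonist challenge alone and 100% = reference antagonist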
TRPN1 ag – agonists of zebrafish TRPN1 channel; HEK293 zebrafish TRPN1-YFP, Fluo-8 calcium fluorescence; 100% = response to 87 µM carbachol; activation, % at 3 µM; hit rate 0.18% among 220,000; AID 1424;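 active means activation above its plate's cutoff, the mean activation of test wells on that plate plus 3 SD, cut at about 19% in these data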;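 further: 0% = DMSO alone and 100% = 87 µM carbachol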
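Control set: carbachol 87 µM as high control, DMSO as low control; system: HEK293 stable line with zebrafish TRPN1-YFP; read-out: % activation versus carbachol response; detection: intracellular calcium fluorescence with Fluo-8; doses: single test compound dose, 3 µM nominal, 0.3% DMSO; schedule: dye 1 h 37 °C plus 30 min RT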
GPR7 antagonist – blocks human GPR7 receptor signaling; GPR7-expressing cells, fluorescence antagonist assay; inhibition, % at 4.4 µM; P48145; hit rate 1.1% among 290,000; AID 1861; in the data active means inhibition above about 16%, passing the limit was not always enough;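 further: cells stimulated with the agonist NPW; 0% = agonist with vehicle and 100% = vehicle without agonist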
Target sequence (P48145 whole entry, looked up): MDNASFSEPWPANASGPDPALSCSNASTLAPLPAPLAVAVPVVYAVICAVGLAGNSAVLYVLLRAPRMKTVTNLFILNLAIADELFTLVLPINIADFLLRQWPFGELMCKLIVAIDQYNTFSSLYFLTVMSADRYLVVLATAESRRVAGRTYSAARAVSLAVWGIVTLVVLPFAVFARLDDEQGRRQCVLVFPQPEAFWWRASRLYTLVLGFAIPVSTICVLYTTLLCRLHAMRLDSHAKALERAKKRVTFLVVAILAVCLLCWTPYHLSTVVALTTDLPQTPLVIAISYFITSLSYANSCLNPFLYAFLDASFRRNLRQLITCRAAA
CHO parental Ca – signal in parental CHO cells, OX1R antagonist counter-screen; parental CHO-K1, ATP-induced calcium, Fluo-8 fluorescence; inhibition, % at 5.6 µM; hit rate 0.63% among 330,000; AID 463079;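 active means inhibition above that plate's mean sample inhibition plus 3 SD, cut at about 26% in these data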;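 further: 0% = ATP-challenged DMSO wells and 100% = DMSO wells without ATP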
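material = parental CHO cells | also added = ATP as calcium-mobilizing challenge | dosing = single point at 5.6 µM | detection = intracellular calcium via Fluo-8 no-wash fluorescent dye | read-out = % inhibition | benchmarks = low control ATP plus DMSO, high control DMSO only | repeats = one well per compound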
OX1R HTRF conf – OX1R (human) antagonism, HTRF confirmed; OX1R-expressing cells, HTRF antagonist assay; hit rate 49% among 1,800; inhibition, % at 6.6 µM; shares compounds with OX1R antag-2; AID 492964; in the data active means inhibition above about 55%;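 further: CHO cells expressing OX1R stimulated with orexin A at about EC80; 0% = agonist challenge alone and 100% = reference antagonist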
CHO-K1 HTRF cnt – signal in parental CHO-K1 cells, OX1R antagonist counter-screen; shares compounds with OX1R antag-2; HTRF counterscreen; inhibition, % at 6.6 µM; hit rate 48% among 1,800; in the data active means inhibition above about 17%;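 further: 0% = agonist challenge with vehicle and 100% = vehicle alone without agonist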
* = called active by the depositor.

`O=C(O)c1ccc(N/N=C2/CCCc3ccccc32)cc1` gave OX1R antag-1 3, TRPML3 ag 0, OX1R antag-2 7, TRPN1 ag 1, GPR7 antagonist -8 and CHO parental Ca 0.
COc1ccc(-n2nc3cc(C)c(N)c(Br)c3n2)cc1 was read as OX1R antag-1 28, TRPML3 ag 0, OX1R antag-2 92*, TRPN1 ag 0, GPR7 antagonist 26, CHO parental Ca -17, OX1R HTRF conf 41 and CHO-K1 HTRF cnt 6.
Screening CN(C)c1nnnn1-c1ccc(Oc2ncc(C(F)(F)F)cc2Cl)cc1 returned OX1R antag-1 -22, TRPML3 ag -2, OX1R antag-2 16, TRPN1 ag -1, GPR7 antagonist 6 and CHO parental Ca -6.
For CCSc1c(C(=O)NC)ccc2c1C(=O)c1ccccc1C2=O the results were OX1R antag-1 -14, TRPML3 ag 1, OX1R antag-2 91*, TRPN1 ag 0, GPR7 antagonist 4, CHO parental Ca -4, OX1R HTRF conf 58* and CHO-K1 HTRF cnt 92*.
O=C(NC1CC1)c1ccc(-c2nc3ccccc3s2)s1 was read as OX1R antag-1 21, TRPML3 ag 2, OX1R antag-2 113*, TRPN1 ag 0, GPR7 antagonist -2, CHO parental Ca -15, OX1R HTRF conf 84* and CHO-K1 HTRF cnt 12.
For Cc1cnc(NC(=O)c2cccs2)s1 the results were OX1R antag-1 -2, OX1R antag-2 20, GPR7 antagonist -2 and CHO parental Ca 13.
CCCN(CC(=O)Nc1ccccc1OC)C(=O)Cn1[nH]c(=O)c2ccccc2c1=O was read as OX1R antag-1 -22, OX1R antag-2 7 and CHO parental Ca -22.
`CCNc1ccc(S(=O)(=O)NCCN(C)C)cc1[N+](=O)[O-]` gave OX1R antag-1 -1, TRPML3 ag 1, OX1R antag-2 28, TRPN1 ag 0, GPR7 antagonist -13 and CHO parental Ca 4.
For N#Cc1cccn1-c1nccc(-c2cccs2)n1 the results were OX1R antag-1 -9, TRPML3 ag 0, OX1R antag-2 87*, TRPN1 ag -1, GPR7 antagonist -10, CHO parental Ca -18, OX1R HTRF conf 75* and CHO-K1 HTRF cnt 2.
`COC(=O)c1cc(S(=O)(=O)N2CCOCC2)c(Cl)cc1N1CCOCC1` gave OX1R antag-1 -8, TRPML3 ag 0, OX1R antag-2 5, TRPN1 ag 0, GPR7 antagonist -6 and CHO parental Ca 0.
For O=C(N=Nc1c(O)[nH]c2ccccc12)c1cccs1 the results were OX1R antag-1 5, TRPML3 ag 0, OX1R antag-2 108*, TRPN1 ag 1, GPR7 antagonist 2, CHO parental Ca -16, OX1R HTRF conf 101* and CHO-K1 HTRF cnt 18*.
For COc1ccc(C(=O)C[n+]2ccc(-c3nnc4n3CCC4)cc2)cc1 the results were OX1R antag-1 -8, TRPML3 ag 0, OX1R antag-2 85*, TRPN1 ag 0, GPR7 antagonist -12, CHO parental Ca -4, OX1R HTRF conf 64* and CHO-K1 HTRF cnt 50*.
Screening CCN(CC)c1ccc2cc(C(C)=O)c(=O)oc2c1 returned OX1R antag-1 8, TRPML3 ag 10, OX1R antag-2 96*, TRPN1 ag 9, GPR7 antagonist -6, CHO parental Ca 8, OX1R HTRF conf 34 and CHO-K1 HTRF cnt 8.
For CC(=O)N(/N=C1\Sc2ccccc2C1=O)c1ccccc1C the results were OX1R antag-1 -13, TRPML3 ag -1, OX1R antag-2 105*, TRPN1 ag 3, GPR7 antagonist 22, CHO parental Ca -38, OX1R HTRF conf 38 and CHO-K1 HTRF cnt 12.
